Laboratory results taken from ChEMBL document CHEMBL2407079, “Potent DGAT1 Inhibitors in the Benzimidazole Class with a Pyridyl-oxy-cyclohexanecarboxylic Acid Moiety” (ACS Med Chem Lett, 2013).
Blank lines part the entries; values can stand above or below the compound they belong to.

Columns and labels:
[1] = target: T1, Diacylglycerol O-acyltransferase 1 (Mus musculus, UniProt Q9Z2A7); experiment: Inhibition of mouse DGAT1
T1 sequence (Q9Z2A7 whole entry): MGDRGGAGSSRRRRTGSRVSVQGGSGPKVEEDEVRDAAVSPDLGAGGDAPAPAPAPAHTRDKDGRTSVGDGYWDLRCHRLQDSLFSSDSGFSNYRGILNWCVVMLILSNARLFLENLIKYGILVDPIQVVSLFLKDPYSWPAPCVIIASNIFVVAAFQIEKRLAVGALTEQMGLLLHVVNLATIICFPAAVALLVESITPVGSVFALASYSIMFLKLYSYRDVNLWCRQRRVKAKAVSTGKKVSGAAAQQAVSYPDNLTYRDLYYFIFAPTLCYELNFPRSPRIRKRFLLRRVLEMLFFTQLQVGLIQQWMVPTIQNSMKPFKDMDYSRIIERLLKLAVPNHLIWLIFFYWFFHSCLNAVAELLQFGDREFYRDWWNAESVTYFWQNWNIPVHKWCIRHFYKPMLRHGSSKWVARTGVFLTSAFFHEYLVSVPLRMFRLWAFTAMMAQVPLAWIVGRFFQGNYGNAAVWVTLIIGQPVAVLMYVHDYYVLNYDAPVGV

[2] = target: T2, Diacylglycerol O-acyltransferase 1 (Homo sapiens, UniProt O75907); experiment: Inhibition of human DGAT1
T2 sequence (O75907 whole entry): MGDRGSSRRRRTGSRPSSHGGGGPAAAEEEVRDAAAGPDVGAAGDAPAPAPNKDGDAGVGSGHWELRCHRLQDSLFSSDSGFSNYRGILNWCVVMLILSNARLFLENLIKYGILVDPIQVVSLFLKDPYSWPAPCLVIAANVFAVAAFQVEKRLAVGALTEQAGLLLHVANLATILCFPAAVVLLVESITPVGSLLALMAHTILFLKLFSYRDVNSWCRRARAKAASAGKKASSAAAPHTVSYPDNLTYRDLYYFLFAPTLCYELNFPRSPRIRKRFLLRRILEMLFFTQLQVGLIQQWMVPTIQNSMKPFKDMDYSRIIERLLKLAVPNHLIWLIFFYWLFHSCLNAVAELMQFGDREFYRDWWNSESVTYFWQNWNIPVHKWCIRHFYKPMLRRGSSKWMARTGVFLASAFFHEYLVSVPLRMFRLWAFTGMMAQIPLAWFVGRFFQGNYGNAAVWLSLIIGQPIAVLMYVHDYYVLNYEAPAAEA

[3] = Lipophilicity, log D of the compound by HPLC analysis; assay type: physicochemical
[4] = Tmax in Sprague-Dawley rat at 10 mg/kg, po; assay type: ADME, organism-based; parameters: dose 10 mg/kg, route oral; details: in vivo
Summary of the method: (§1)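 Sprague–Dawley rats; oral 10 mg/kg given as a solid dispersion formulation, with the iv arm at 1 mg/kg in EtOH/PEG400/water (10:50:40). Plasma exposure measured for the parent and for the epimer metabolite.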

[5] = Bioavailability in rhesus monkey at 1 mg/kg, iv; assay type: ADME, organism-based, Macaca mulatta; details: in vivo
Summary of the method: (§2)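 Rhesus monkeys; iv 1 mg/kg as a solution in EtOH/PEG400/water (10:50:40), and oral 2 mg/kg as a solution in 0.5% methylcellulose. Plasma measured for the parent and the epimer metabolite.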

[6] = Tmax in rhesus monkey at 2 mg/kg, po; assay type: ADME, organism-based, Macaca mulatta; parameters: dose 2 mg/kg, route oral; details: in vivo; summary of the method: as §2
[7] = Cmax in beagle dog at 2 mg/kg, po; assay type: ADME, organism-based, Canis lupus familiaris; parameters: dose 2 mg/kg, route oral; details: in vivo
Summary of the method: (§3)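 Beagles; iv 0.55 mg/kg as a solution in EtOH/PEG400/water (10:50:40), and oral 2 mg/kg as a solution in 0.5% methylcellulose. Plasma measured for the parent and the epimer metabolite.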

[8] = Bioavailability in Sprague-Dawley rat at 1 mg/kg, iv; assay type: ADME, organism-based; details: in vivo
Summary of the method: (§4)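 Sprague–Dawley rats; intravenous dose of 1 mg/kg given as a solution in EtOH/PEG400/water (10:50:40).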

[9] = Clearance in rhesus monkey at 1 mg/kg, iv; assay type: ADME, organism-based, Macaca mulatta; parameters: dose 1 mg/kg, route intravenous; details: in vivo; summary of the method: as §2
[10] = system: Rhesus monkey; experiment: AUC in rhesus monkey assessed as trans-4-(5-(5-fluoro-1H-benzo[d]imidazol-2-yl)-2,3'-bipyridin-6'-yloxy)cyclohexanecarboxylic acid at 2 mg/kg, po; assay type: ADME, organism-based, Macaca mulatta, Plasma; parameters: dose 2 mg/kg, route oral; details: in vivo; summary of the method: as §2
[11] = Volume of distribution at steady state in rhesus monkey at 1 mg/kg, iv; assay type: ADME, organism-based, Macaca mulatta; parameters: dose 1 mg/kg, route intravenous; details: in vivo, read-out: Vdss; summary of the method: as §2
[12] = Cmax in rhesus monkey at 2 mg/kg, po; assay type: ADME, organism-based, Macaca mulatta; parameters: dose 2 mg/kg, route oral; details: in vivo; summary of the method: as §2
[13] = Clearance in Sprague-Dawley rat at 1 mg/kg, iv; assay type: ADME, organism-based; parameters: dose 1 mg/kg, route intravenous; details: in vivo; summary of the method: as §4
[14] = Half life in Sprague-Dawley rat at 1 mg/kg, iv; assay type: ADME, organism-based; parameters: dose 1 mg/kg, route intravenous; details: in vivo; summary of the method: as §4
[15] = Bioavailability in beagle dog at 0.55 mg/kg, iv; assay type: ADME, organism-based, Canis lupus familiaris; details: in vivo; summary of the method: as §3
[16] = AUC in Sprague-Dawley rat at 10 mg/kg, po; assay type: ADME, organism-based; parameters: dose 10 mg/kg, route oral; details: plasma; summary of the method: as §1
[17] = system: Rattus norvegicus; experiment: AUC in Sprague-Dawley rat assessed as trans-4-(5-(5-fluoro-1H-benzo[d]imidazol-2-yl)-2,3'-bipyridin-6'-yloxy)cyclohexanecarboxylic acid at 10 mg/kg, po; assay type: ADME, organism-based, Plasma; parameters: dose 10 mg/kg, route oral; details: in vivo; summary of the method: as §1
[18] = Half life in beagle dog at 0.55 mg/kg, iv; assay type: ADME, organism-based, Canis lupus familiaris; parameters: dose 0.55 mg/kg, route intravenous; details: in vivo; summary of the method: as §3
[19] = AUC in beagle dog at 2 mg/kg, po; assay type: ADME, organism-based, Canis lupus familiaris; parameters: dose 2 mg/kg, route oral; details: plasma; summary of the method: as §3
[20] = Tmax in beagle dog at 2 mg/kg, po; assay type: ADME, organism-based, Canis lupus familiaris; parameters: dose 2 mg/kg, route oral; details: in vivo; summary of the method: as §3
[21] = Clearance in beagle dog at 0.55 mg/kg, iv; assay type: ADME, organism-based, Canis lupus familiaris; parameters: dose 0.55 mg/kg, route intravenous; details: in vivo; summary of the method: as §3
[22] = Cmax in Sprague-Dawley rat at 10 mg/kg, po; assay type: ADME, organism-based; parameters: dose 10 mg/kg, route oral; details: in vivo; summary of the method: as §1
[23] = Volume of distribution at steady state in beagle dog at 0.55 mg/kg, iv; assay type: ADME, organism-based, Canis lupus familiaris; parameters: dose 0.55 mg/kg, route intravenous; details: in vivo, read-out: Vdss; summary of the method: as §3
[24] = AUC in rhesus monkey at 2 mg/kg, po; assay type: ADME, organism-based, Macaca mulatta; parameters: dose 2 mg/kg, route oral; details: plasma; summary of the method: as §2
[25] = system: Canis familiaris; experiment: AUC in beagle dog assessed as trans-4-(5-(5-fluoro-1H-benzo[d]imidazol-2-yl)-2,3'-bipyridin-6'-yloxy)cyclohexanecarboxylic acid at 2 mg/kg, po; assay type: ADME, organism-based, Canis lupus familiaris, Plasma; parameters: dose 2 mg/kg, route oral; details: in vivo; summary of the method: as §3
[26] = Half life in rhesus monkey at 1 mg/kg, iv; assay type: ADME, organism-based, Macaca mulatta; parameters: dose 1 mg/kg, route intravenous; details: in vivo; summary of the method: as §2
[27] = Volume of distribution at steady state in Sprague-Dawley rat at 1 mg/kg, iv; assay type: ADME, organism-based; parameters: dose 1 mg/kg, route intravenous; details: in vivo, read-out: Vdss; summary of the method: as §4

Structure (SMILES): O=C(O)[C@H]1CC[C@@H](Oc2ccc(-c3ccc(-c4nc5ccc(F)cc5[nH]4)cn3)cn2)CC1
Tmax [4]: 2 h
bioavailability [5]: 3%
IC50 [1]: 3.4 nM
Tmax [6]: 8 h
Cmax [7]: 60 nM
bioavailability [8]: 2%
clearance [9]: 12.4 mL/min/kg
AUC [10]: 0.56 µM·h
Vd [11]: 0.37 L/kg
Cmax [12]: 10 nM
clearance [13]: 31.8 mL/min/kg
half-life [14]: 1.69 h
bioavailability [15]: 2%
AUC [16]: 0.25 µM·h
AUC [17]: 2.47 µM·h
IC50 [2]: 2 nM
half-life [18]: 0.82 h
AUC [19]: 0.05 µM·h
logD [3]: 1.02
Tmax [20]: 0.25 h
clearance [21]: 32.3 mL/min/kg
Cmax [22]: 60 nM
Vd [23]: 0.63 L/kg
AUC [24]: 0.2 µM·h
AUC [25]: 0.06 µM·h
half-life [26]: 2 h
Vd [27]: 2.18 L/kg

Structure (SMILES): N#Cc1ccc2nc(-c3ccc(-c4ccc(O[C@H]5CC[C@@H](C(=O)O)CC5)nc4)nc3)[nH]c2c1
IC50 [1]: 36 nM
IC50 [2]: 3.2 nM

Structure (SMILES): N#Cc1ccc2nc(-c3ccc(-c4ccc(O[C@H]5CC[C@H](C(=O)O)CC5)nc4)nc3)[nH]c2c1
IC50 [1]: 96 nM
IC50 [2]: 6 nM

Second part, the compound after the results:

IC50 [1]: 1 nM
IC50 [2]: 1.1 nM
logD [3]: 1.8
Structure (SMILES): O=C(O)C[C@H]1CC[C@H](c2ccc(-c3ccc(-c4nc5cc(Cl)ccc5[nH]4)cn3)cc2)CC1

IC50 [1]: 12 nM
IC50 [2]: 5.3 nM
Structure (SMILES): O=C(O)[C@H]1CC[C@H](Oc2ccc(-c3ccc(-c4nc5ccccc5[nH]4)cn3)cn2)CC1
